Assay results taken from ChEMBL document CHEMBL1153389, “Identification of novel antibacterial peptides by chemoinformatics and machine learning” (2009).

Experiments:
Type in all cases: functional
Enterobacter cloacae = assay: Antimicrobial activity against class C chromosomal beta lactamase expressing Enterobacter cloacae 218R after overnight incubation by broth microdilution method
Method in brief: (§1)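 Modified broth microdilution. Peptides are serially diluted in 0.01% acetic acid with 0.2% BSA at 10-fold the final concentration, then added to MH medium in polypropylene plates. Bacteria from an overnight culture are added to a final (2-7) × 10^5 CFU/mL. Plates are incubated overnight at 37 °C. MIC is the lowest concentration with no visible growth.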

Staphylococcus aureus [1] = assay: Antimicrobial activity against Staphylococcus aureus ATCC 25923 after overnight incubation by broth microdilution method
Method in brief: (§2)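 Modified broth microdilution in polypropylene 96-well plates with Mueller-Hinton (MH) medium. Bulk-synthesized peptides were serially diluted at 10-fold final strength in 0.01% acetic acid with 0.2% BSA, then added 1:10 to MH. Inoculum came from an overnight culture at a final (2-7) × 10^5 CFU/mL. Plates were incubated overnight at 37 °C. MIC was the lowest concentration with no visible growth.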

Pseudomonas aeruginosa [2] = assay: Antimicrobial activity against Pseudomonas aeruginosa H1030 after overnight incubation by broth microdilution method; method in brief: as §2
Enterococcus faecalis [3] = assay: Antimicrobial activity against Enterococcus faecalis ATCC 29212 after overnight incubation by broth microdilution method; method in brief: as §1
Escherichia coli [4] = assay: Antimicrobial activity against extended-spectrum beta-lactamase producing Escherichia coli 64771 after overnight incubation by broth microdilution method; method in brief: as §1
Staphylococcus aureus [5] = assay: Antimicrobial activity against methicillin-resistant Staphylococcus aureus C623 after overnight incubation by broth microdilution method; method in brief: as §2
Pseudomonas aeruginosa [6] = assay: Antimicrobial activity against Pseudomonas aeruginosa H1027 after overnight incubation by broth microdilution method; method in brief: as §1
Pseudomonas aeruginosa [7] = assay: Antimicrobial activity against multidrug-resistant Pseudomonas aeruginosa Brazil 198 isolate after overnight incubation by broth microdilution method; method in brief: as §2
Enterococcus faecium [8] = assay: Antimicrobial activity against vancomycin-resistant Enterococcus faecium mic80(VanA) isolate after overnight incubation by broth microdilution method; method in brief: as §2
Enterococcus faecium [9] = assay: Antimicrobial activity against vancomycin-resistant Enterococcus faecium t62764(VanB) isolate after overnight incubation by broth microdilution method; method in brief: as §2
Pseudomonas aeruginosa [10] = assay: Antimicrobial activity against multidrug-resistant Pseudomonas aeruginosa Brazil 9 isolate after overnight incubation by broth microdilution method; method in brief: as §2
Enterococcus faecalis [11] = assay: Antimicrobial activity against vancomycin-resistant Enterococcus faecalis w6190(VanA) isolate after overnight incubation by broth microdilution method; method in brief: as §2
Klebsiella pneumoniae [12] = assay: Antimicrobial activity against extended-spectrum beta-lactamase-resistant Klebsiella pneumoniae 63575 after overnight incubation by broth microdilution method; method in brief: as §2
[13] = tested on: Stenotrophomonas maltophilia; assay: Antimicrobial activity against Pseudomonas maltophilia ATCC 13637 after overnight incubation by broth microdilution method; method in brief: as §1
Escherichia coli [14] = assay: Antimicrobial activity against extended-spectrum beta-lactamase producing Escherichia coli 63103 after overnight incubation by broth microdilution method; method in brief: as §1
Klebsiella pneumoniae [15] = assay: Antimicrobial activity against extended-spectrum beta-lactamase-resistant Klebsiella pneumoniae 61962 after overnight incubation by broth microdilution method; method in brief: as §2
Pseudomonas aeruginosa [16] = assay: Antimicrobial activity against multidrug-resistant Pseudomonas aeruginosa Brazil 213 isolate after overnight incubation by broth microdilution method; method in brief: as §2
Enterococcus faecalis [17] = assay: Antimicrobial activity against vancomycin-resistant Enterococcus faecalis f43559 (VanB) isolate after overnight incubation by broth microdilution method; method in brief: as §2
Pseudomonas aeruginosa [18] = assay: Antimicrobial activity against Pseudomonas aeruginosa LES400 after overnight incubation by broth microdilution method; method in brief: as §2
Pseudomonas aeruginosa [19] = assay: Antimicrobial activity against Pseudomonas aeruginosa H103 after overnight incubation by broth microdilution method; method in brief: as §1
Pseudomonas aeruginosa [20] = assay: Antimicrobial activity against Pseudomonas aeruginosa H1001 expressing luciferase gene assessed as ratio antimicrobial IC50 for drug to Bac2A peptide by luminescence assay
Method in brief: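 Peptides are made by SPOT synthesis on cellulose, cleaved, and the spots placed in plate wells. Overnight P. aeruginosa H1001 (fliC::luxCDABE) is diluted 1:500 in 100 mM Tris-HCl pH 7.3 with 20 mM glucose and added to the wells. After 30 min, serial dilutions (8 rows) are made. Luminescence is read at 4 h. IC50 is taken from a sigmoid fit and expressed relative to Bac2A run in the same series.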

Row | Substance | MIC (Enterobacter cloacae) [µM] | MIC (Staphylococcus aureus [1]) [µM] | MIC (Pseudomonas aeruginosa [2]) [µM] | MIC (Enterococcus faecalis [3]) [µM] | MIC (Escherichia coli [4]) [µM] | MIC (Staphylococcus aureus [5]) [µM] | MIC (Pseudomonas aeruginosa [6]) [µM] | MIC (Pseudomonas aeruginosa [7]) [µM] | MIC (Enterococcus faecium [8]) [µM] | MIC (Enterococcus faecium [9]) [µM] | MIC (Pseudomonas aeruginosa [10]) [µM] | MIC (Enterococcus faecalis [11]) [µM] | MIC (Klebsiella pneumoniae [12]) [µM] | MIC [13] [µM] | MIC (Escherichia coli [14]) [µM] | MIC (Klebsiella pneumoniae [15]) [µM] | MIC (Pseudomonas aeruginosa [16]) [µM] | MIC (Enterococcus faecalis [17]) [µM] | MIC (Pseudomonas aeruginosa [18]) [µM] | MIC (Pseudomonas aeruginosa [19]) [µM] | also measured
1 | H-FRRWWKWFK-OH | 24 | 1.5 | 24 | 24 | 6.1 | 3 | 1.5 | 3 | 6.1 | 6.1 | 12 | 195 | 24 | 0.8 | 12 | 97 | 5.9 | 97 | 5.9 | 1.5 | Ratio IC50 (Pseudomonas aeruginosa [20]): 0.12
2 | H-WKKWWKRRW-OH | 23 | 1.4 | 46 | 93 | 2.9 | 2.9 | 5.8 | 46 | 12 | 5.8 | 46 | > 186 | 46 | 1.4 | 23 | 186 | 93 | > 186 | 46 | 23 | Ratio IC50 (Pseudomonas aeruginosa [20]): 0.19
3 | H-LRWWWIKRI-OH | 50 | 6.3 | 25 | 13 | 13 | 6.3 | 6.3 | 25 | 6.3 | 1.5 | 50 | 50 | 50 | 3.2 | 25 | 201 | 50 | 25 | 25 | 13 | Ratio IC50 (Pseudomonas aeruginosa [20]): 0.33
